Source: PubChem BioAssay
HIV Env fusion: HIV envelope-mediated fusion inhibition. HeLa-JRFL Env/CEM21 cell fusion, luciferase. 360,000 compounds, 1.1% hits. inhibition, % at 12.3 µM;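 active = mean replicate inhibition score of at least 50 and every replicate individually at or above 50; inconclusive = only one of the two criteria met; inactive = mean below 50 and not all replicates reaching 50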
INS-1E GSIS act: primary screen for activators of insulin secretion dependent on glucose, INS-1E cells, GLuc reporter luminescence. 370,000 compounds, 0.61% hits. INS-1E GLuc reporter insulin secretion, 2-3 h. activation, % at 16.6 µM. AID 743287;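 active = lowest replicate activation of at least 40%, so every replicate reaches that level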
Ecoli rRNA inh: inhibitors of bacterial rRNA selective over humanized ribosomes; AID 720706; E. coli WT GFP vs humanized-ribosome RFP mutants, fluorescence, 24 h; stronger effect = lower value; DMSO median 0, no signal -100; GFP signal change (wild-type ribosome), % (concentration not given with the values); 350,000 compounds, 1.6% hits;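 active = significant combined selectivity score with lowered wild-type GFP, culture density cut under 30%, mutant RFP and density less affected; inactive = any of these conditions unmet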
F508del corr: CFTR F508del correction in bronchial cells. CFBE cells, YFP halide quenching; stimulated with forskolin plus potentiator P3; % fluorescence drop versus neutral controls. activity (quench increase), % at 7.58 µM. 350,000 compounds, 0.36% hits;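 active = mean added fluorescence quench of at least 8% versus neutral control, with both replicates also reaching 8%; inconclusive = only one of the mean or replicate conditions met; inactive = mean below 8% and not both replicates reaching 8%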;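 note: cells transiently co-express mutant CFTR-F508del with the halide-sensitive YFP; corrector assay measuring rescue of mutant channel to the surface after 24 h compound exposure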
miR-122 sensor: miR-122 inhibition in Huh7 cells; Huh7 miR-122 Renilla luciferase sensor, 48 h; neutral wells = 0, positive control = 100; activation (reporter increase), % at 12.5 µM; 340,000 compounds, 0.3% hits;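 active = mean replicate activation score at least 90 and every replicate individually at or above 90; inconclusive = only one of the two criteria met; inactive = neither criterion met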;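 note: higher luciferase means less miR-122 activity so hits act as miR-122 inhibitors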
Cneo AK release: causes C. neoformans cell lysis. adenylate kinase release luminescence, 4 h; normalised: neutral wells 0, clomiphene wells 100. lysis activity, % at 15 µM. 360,000 compounds, 0.2% hits. AID 651654;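 active = mean lysis activity across replicates of at least 80%, whatever share of replicates individually reach that level; inactive = mean lysis activity below 80%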
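Material – Cryptococcus neoformans yeast cells · Quantity – 5 × 10^6 yeast cells/mL · Buffer or medium – YPD medium · Compound – single dose · Timing – 4 h static compound exposure, 37 °C, read 1 h post-reagent · Signal – adenylate kinase release luminescence · Read-out basis – lysis from increased AK signal · Benchmarks – Clomiphene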
Large screens that a line does not name were inactive; [ ] = remark or other dose. The list is not random: actives were taken first. Their share in the collection is about 3.1%.

COc1ccccc1N(CC(=O)NCC1CCCO1)C(=O)CNS(=O)(=O)c1ccc(Cl)cc1 (centres undefined)	INS-1E GSIS act 42 (no result: miR-122 sensor)
CCCNC(=O)C[C@H]1CC[C@@H]2[C@@H](COc3ccc(NC(=O)c4cccc(C(F)(F)F)c4)cc3C(=O)N2C)O1	HIV Env fusion 65[16.7 µM]
COc1ccccc1OCCNC(=O)c1ccc(S(=O)(=O)N(C)C)cc1	Ecoli rRNA inh -18 (no result: HIV Env fusion)
COc1ccc(S(=O)(=O)Nc2ccc3c(c2)CC(=O)N([C@@H](C)CO)C[C@H](C)[C@H](CN(C)S(=O)(=O)c2cccs2)O3)cc1	HIV Env fusion 80[16.7 µM]
O=C(NCc1ccc(Cl)cc1)c1cc(=O)[nH]c2ccc(S(=O)(=O)N3CCOCC3)cc12	INS-1E GSIS act 55
C[C@@H]1CN([C@H](C)CO)S(=O)(=O)c2ccc(-c3ccncc3)cc2O[C@@H]1CN(C)C(=O)CC1CC1	none
CCCCOC(=O)c1[nH]c2c(c1C)C(=O)CC(c1cc(OC)c(OC)c(OC)c1)C2 (centres undefined)	HIV Env fusion 64
COCC(=O)Nc1ccc2c(c1)OC[C@@H](C)N(C(=O)c1ccccn1)C[C@H](C)[C@@H](OC)CN(C)C2=O	none
O=S(=O)(c1cccc(-c2csc(N/N=C/c3ccco3)n2)c1)N1CCOCC1	Ecoli rRNA inh -23 (no result: miR-122 sensor)
O=C(N/N=C/c1ccc[nH]1)c1ccc(COc2cccc3cccnc23)cc1	HIV Env fusion 71
CCOC(=O)CC(=O)CSc1nc2c(sc(=S)n2-c2ccc(OCC)cc2)c(=O)[nH]1	Ecoli rRNA inh -27.5 (no result: HIV Env fusion)
OC(c1ccccc1)C1CN(Cc2ccccc2)CCC1(O)c1ccccc1 (centres undefined)	none (no result: HIV Env fusion, miR-122 sensor)
COc1ccc(N2CCN(C(c3cccs3)C(C)NC(=O)C(=O)N3CCOCC3)CC2)cc1 (centres undefined)	INS-1E GSIS act 79 (no result: miR-122 sensor)
C[C@H](CO)N1C[C@H](C)[C@@H](CN(C)Cc2ccccn2)Oc2ncc(Br)cc2C1=O	none
O=C(C1CCCC1)N1CC2(C1)[C@@H](c1ccccc1)[C@H](CO)N2C(=O)CC1CC1	none (no result: HIV Env fusion, miR-122 sensor, Cneo AK release)
COc1ccccc1C1CC(=O)Oc2cc(C)c(Cl)cc21 (centres undefined)	Ecoli rRNA inh -21
CCCC#Cc1cnc2c(c1)C(=O)N([C@@H](C)CO)C[C@@H](C)[C@@H](CN(C)C(=O)C1CCCCC1)O2	none (no result: Cneo AK release)
CN(C[C@@H]1N[C@H](CO)[C@@H]1c1ccc(C#CCC2CCCC2)cc1)S(C)(=O)=O	none (no result: HIV Env fusion, miR-122 sensor, Cneo AK release)
Cc1cc(/C=N/NC(N)=S)c(O)c(/C=N/NC(N)=S)c1	F508del corr 14.0
COc1ccc(Cl)cc1NC(=O)NC(C)C	none (no result: miR-122 sensor, Cneo AK release)
Cc1cc[n+](CC[n+]2ccc(C)cc2)cc1	none
C[C@H](NC(=O)C[C@@H]1CC[C@@H](NC(=O)C2CCOCC2)[C@H](CO)O1)c1ccccc1	none (no result: miR-122 sensor)
O=C(Nc1sc2c(c1C(=O)O)CCCCC2)c1ccco1	miR-122 sensor 208 (no result: INS-1E GSIS act, Ecoli rRNA inh, F508del corr)
COCC(C)n1c(SCC(=O)NNC(=O)c2ccccc2)nc2ccccc2c1=O (centres undefined)	none (no result: INS-1E GSIS act, Ecoli rRNA inh, F508del corr)
Oc1ccc2ccccc2c1N=Nc1ccccc1F	none
O=C(N/N=C/c1ccccc1C(F)(F)F)c1ccc2nc[nH]c2c1	Ecoli rRNA inh -25
C=CCN1C(=O)[C@]2(O[C@H](CCn3cc([C@H](O)c4ccccc4)nn3)[C@@H]([Si](C)(C)c3ccc(OC)cc3)[C@@H]2C)c2cc(N3CCOC3=O)ccc21	none (no result: INS-1E GSIS act, Ecoli rRNA inh, miR-122 sensor)
CCCC(C)C(=O)Nc1ccc(S(N)(=O)=O)cc1 (centres undefined)	none (no result: Cneo AK release)
CCCC#Cc1ccc2c(c1)O[C@H](CN(C)Cc1cccnc1)[C@H](C)CN([C@@H](C)CO)S2(=O)=O	none (no result: F508del corr)
C[C@H](CO)N1C[C@H](C)[C@H](CN(C)S(=O)(=O)c2cccs2)Oc2ccc(NC(=O)CCN3CCOCC3)cc2CC1=O	HIV Env fusion 56[16.7 µM]
CCCNC(=O)C[C@@H]1C[C@@H]2c3cc(NS(=O)(=O)c4cccc(OC)c4)ccc3O[C@@H]2[C@H](CO)O1	none (no result: HIV Env fusion)
C[C@@H]1CN([C@@H](C)CO)C(=O)CCCn2cc(nn2)CO[C@H]1CN(C)Cc1ccc2cccnc2c1	none (no result: HIV Env fusion, Cneo AK release)
Cc1cccc(NS(=O)(=O)c2csc(C(N)=O)c2)c1	miR-122 sensor 111
COc1ccc(NS(=O)(=O)c2ccc(N3CCOCC3)c(NC(=O)C(C)C)c2)cc1	none
COC(=O)c1ccc(CC2(C)C(=O)Nc3ccc(-c4cccc(C(F)(F)F)c4)cc32)o1 (centres undefined)	HIV Env fusion 64.8
CCOc1ccc2nc(NC(=O)CN3CCC(n4nnc5cc(C(F)(F)F)ccc54)CC3)sc2c1	HIV Env fusion 50 (no result: INS-1E GSIS act, Ecoli rRNA inh, F508del corr)
O=C(Nc1ccc(C(=O)OC2CCCCC2)cc1)c1ccncc1	HIV Env fusion 75 (no result: miR-122 sensor)
